{
  "source": "ChEMBL document CHEMBL5338796",
  "about": "“Discovery of a Selective and Orally Bioavailable FGFR2 Degrader for Treating Gastric Cancer” (J Med Chem, 2023)",
  "key": {"[1]": {"target": "Macrophage colony-stimulating factor 1 receptor (Homo sapiens) (UniProt P07333)", "sequence (P07333 whole entry)": "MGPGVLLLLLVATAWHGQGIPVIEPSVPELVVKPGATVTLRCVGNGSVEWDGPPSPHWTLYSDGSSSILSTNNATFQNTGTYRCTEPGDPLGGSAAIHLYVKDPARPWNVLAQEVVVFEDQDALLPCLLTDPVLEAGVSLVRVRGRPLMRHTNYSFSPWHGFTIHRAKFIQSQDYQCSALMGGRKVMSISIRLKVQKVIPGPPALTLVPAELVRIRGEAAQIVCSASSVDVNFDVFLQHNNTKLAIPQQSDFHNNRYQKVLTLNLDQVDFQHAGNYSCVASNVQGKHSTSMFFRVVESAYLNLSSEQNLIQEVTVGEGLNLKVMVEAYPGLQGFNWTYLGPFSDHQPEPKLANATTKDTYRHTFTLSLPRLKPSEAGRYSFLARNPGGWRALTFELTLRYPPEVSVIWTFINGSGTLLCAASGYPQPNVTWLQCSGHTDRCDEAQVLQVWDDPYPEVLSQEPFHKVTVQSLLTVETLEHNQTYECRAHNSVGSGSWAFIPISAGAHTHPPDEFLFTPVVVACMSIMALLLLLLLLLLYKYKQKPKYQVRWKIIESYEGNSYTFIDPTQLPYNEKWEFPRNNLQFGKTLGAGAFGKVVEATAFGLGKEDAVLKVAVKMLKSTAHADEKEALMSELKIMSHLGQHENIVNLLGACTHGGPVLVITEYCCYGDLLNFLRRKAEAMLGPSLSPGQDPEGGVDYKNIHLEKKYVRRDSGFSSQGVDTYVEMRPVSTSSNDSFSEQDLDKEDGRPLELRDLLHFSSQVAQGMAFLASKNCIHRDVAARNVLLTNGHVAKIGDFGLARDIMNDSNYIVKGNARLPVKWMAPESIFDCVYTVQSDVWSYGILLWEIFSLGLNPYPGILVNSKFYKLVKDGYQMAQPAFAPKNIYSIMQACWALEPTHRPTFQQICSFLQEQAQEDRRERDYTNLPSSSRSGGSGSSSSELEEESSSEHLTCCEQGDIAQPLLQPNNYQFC", "assay": "Induction of CSF1R degradation in human THP-1 cells at 0.5 to 10 uM measured for 6 hrs Western blot analysis", "assay_type": "cell-based", "settings": "dose 0.0005-10 µM, in the assay text read “0.5 nM to 10 uM” for “0.5 to 10 uM”", "outline": "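THP-1 cells exposed 6 h to 0.5–10,000 nM degrader (from 10 mM DMSO stock, final DMSO below 0.5%); lysates in 2× loading buffer, SDS-PAGE, PVDF, anti-CSF1R (1:1000) with β-actin loading control, ECL detection.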"}, "[2]": {"target": "T1, Protein cereblon/Fibroblast growth factor receptor 2 (Homo sapiens, UniProt P21802+Q96SW2)", "assay": "PROTAC activity at CRBN/FGFR2 in human KATO III stomach cancer cell line assessed as FGFR2 degradation by measuring FGFR2 expression level at 100 to 500 nM measured for 6 hrs by Western blotting analysis", "assay_type": "cell-based", "settings": "dose 100-500 nM", "outline": "(§1)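 KATO III cells treated 6 h across 0.5–10,000 nM (DMSO stock, final DMSO below 0.5%); FGFR2 immunoblotted, quantified as FGFR2/β-actin ratio normalized to DMSO-treated cells, three independent biological experiments; DC50 and Dmax derived from the curve.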"}, "[3]": {"assay": "Volume of distribution at steady state in mice at 3 mg/kg, iv measured at 0.083 to 24 hrs by LC-MS/MS analysis", "settings": "mouse, in vivo, read-out: Vdss"}, "[4]": {"assay": "Toxicity in ICR mouse assessed as change in spleen weight at 20 mg/kg, po measured for 30 days", "assay_type": "organism-based", "settings": "in vivo, 720 h, time 30 day", "outline": "(§2)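 ICR mice (n = 6) were dosed orally at 20 mg/kg/day for 30 days, alongside vehicle-treated controls. Mortality and clinical signs were checked daily. At the end, body and organ weights were recorded. Heart, liver, spleen, lung and kidney were examined by hematoxylin and eosin staining.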"}, "[5]": {"target": "Fibroblast growth factor receptor 4 (Homo sapiens) (UniProt P22455)", "sequence (P22455 22-802 limits assumed)": "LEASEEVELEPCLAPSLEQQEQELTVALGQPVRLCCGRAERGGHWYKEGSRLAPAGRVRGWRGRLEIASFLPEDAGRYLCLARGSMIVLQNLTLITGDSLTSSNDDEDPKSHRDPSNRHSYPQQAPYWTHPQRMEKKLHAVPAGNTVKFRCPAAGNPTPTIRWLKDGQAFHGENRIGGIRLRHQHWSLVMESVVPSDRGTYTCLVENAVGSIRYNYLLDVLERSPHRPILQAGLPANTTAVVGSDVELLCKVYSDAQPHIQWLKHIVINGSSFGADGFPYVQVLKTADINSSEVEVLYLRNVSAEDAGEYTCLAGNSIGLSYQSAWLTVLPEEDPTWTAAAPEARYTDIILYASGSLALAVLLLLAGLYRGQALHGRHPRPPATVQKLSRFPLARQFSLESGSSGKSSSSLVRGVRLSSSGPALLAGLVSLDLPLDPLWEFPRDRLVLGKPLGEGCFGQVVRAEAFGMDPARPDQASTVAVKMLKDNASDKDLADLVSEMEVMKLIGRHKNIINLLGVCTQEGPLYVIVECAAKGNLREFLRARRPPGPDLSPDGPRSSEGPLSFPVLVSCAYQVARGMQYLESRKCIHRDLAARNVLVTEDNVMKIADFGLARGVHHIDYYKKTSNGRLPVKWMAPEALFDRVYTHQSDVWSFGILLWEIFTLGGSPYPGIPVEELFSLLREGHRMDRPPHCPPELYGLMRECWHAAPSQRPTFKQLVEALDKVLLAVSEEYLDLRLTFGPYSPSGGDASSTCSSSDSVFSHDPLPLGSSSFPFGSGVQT", "assay": "Induction of FGFR4 degradation in human Huh-7 cells at 100 nM measured for 6 hrs Western blot analysis", "assay_type": "cell-based", "outline": "(§3)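 NCI-H1581 (FGFR1), MCF7 (FGFR3) and Huh7 (FGFR4) cells, which endogenously express the isoforms, treated with 100 nM for 6 h; isoform levels by Western blot against β-actin, three biologically independent experiments.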"}, "[6]": {"target": "Macrophage colony-stimulating factor 1 receptor (Homo sapiens) (UniProt P07333)", "assay": "Inhibition of partial length human CSF1R at 1000 nM by KINOMEscan analysis relative to control", "outline": "(§4)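 97-kinase scanEDGE panel screened at 1000 nM; results reported as % Ctrl, lower values meaning stronger inhibition.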"}, "[7]": {"target": "Fibroblast growth factor receptor 1 (Homo sapiens) (UniProt P11362)", "sequence (P11362 22-822 limits assumed)": "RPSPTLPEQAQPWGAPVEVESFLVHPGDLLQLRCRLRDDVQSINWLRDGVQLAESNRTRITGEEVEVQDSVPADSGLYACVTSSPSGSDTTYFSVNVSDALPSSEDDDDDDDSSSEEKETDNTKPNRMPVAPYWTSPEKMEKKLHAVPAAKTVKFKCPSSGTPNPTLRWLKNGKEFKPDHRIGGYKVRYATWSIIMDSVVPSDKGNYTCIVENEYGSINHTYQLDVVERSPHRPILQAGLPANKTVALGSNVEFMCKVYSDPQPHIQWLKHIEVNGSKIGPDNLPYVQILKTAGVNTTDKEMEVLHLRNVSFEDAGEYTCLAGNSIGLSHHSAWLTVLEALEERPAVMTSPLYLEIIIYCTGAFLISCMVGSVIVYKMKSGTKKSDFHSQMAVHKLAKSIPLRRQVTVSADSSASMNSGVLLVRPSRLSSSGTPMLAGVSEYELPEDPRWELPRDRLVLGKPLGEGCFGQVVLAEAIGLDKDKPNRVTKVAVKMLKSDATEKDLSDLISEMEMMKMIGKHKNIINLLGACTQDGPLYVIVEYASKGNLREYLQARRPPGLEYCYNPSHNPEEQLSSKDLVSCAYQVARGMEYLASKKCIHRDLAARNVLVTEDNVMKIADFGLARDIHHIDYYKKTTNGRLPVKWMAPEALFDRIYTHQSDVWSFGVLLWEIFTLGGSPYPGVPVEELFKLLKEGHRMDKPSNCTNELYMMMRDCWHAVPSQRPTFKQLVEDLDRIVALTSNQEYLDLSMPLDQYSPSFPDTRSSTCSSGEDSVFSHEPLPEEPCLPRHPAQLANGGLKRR", "assay": "Induction of FGFR1 degradation in human NCI-H1581 cells at 100 nM measured for 6 hrs Western blot analysis relative to control", "assay_type": "cell-based", "outline": "as §3"}, "[8]": {"assay": "Cmax in mouse at 3 mg/kg, iv measured at 0.083 to 24 hrs by LC-MS/MS analysis", "settings": "in vivo"}, "[9]": {"assay": "Oral bioavailability in mice at 20 mg/kg measured at 0.25 to 24 hrs by LC-MS/MS analysis", "settings": "mouse, in vivo"}, "[10]": {"target": "T1, Protein cereblon/Fibroblast growth factor receptor 2", "assay": "PROTAC activity at CRBN/FGFR2 in human KATO III stomach cancer cell line assessed as FGFR2 degradation by measuring FGFR2 expression level at 0.5 to 100 nM measured for 6 hrs by Western blotting analysis", "assay_type": "cell-based", "settings": "dose 0.5-100 nM", "outline": "as §1"}, "[11]": {"test_system": "KATO III stomach cancer cell line", "assay": "Antiproliferative activity against human KATO III stomach cancer cell line assessed as reduction in cell viability measured for 72 hrs by celltiter-glo reagent based assay", "assay_type": "functional", "outline": "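Cancer lines KATO III, SNU16, NCI-H716, NCI-H1975, MV-4-11 and HEK293T treated 72 h; antiproliferative IC50 given as mean ± s.d. from three independent biological experiments.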"}, "[12]": {"target": "T1, Protein cereblon/Fibroblast growth factor receptor 2", "assay": "PROTAC activity at CRBN/FGFR2 in human KATO III stomach cancer cell line assessed as FGFR2 degradation measured for 6 hrs in presence of MG132 by immunoblot analysis", "assay_type": "cell-based", "outline": "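KATO III cells were pretreated with 1 μM proteasome inhibitor (MG132 or bortezomib), then exposed to degrader at 100 nM for 6 h. FGFR2 was read by immunoblot against β-actin loading, with ECL detection.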"}, "[13]": {"assay": "Toxicity in ICR mouse assessed as morphological changes in kidney at 20 mg/kg, po measured for 30 days by hematoxyin-eosin staining based analysis", "assay_type": "organism-based", "settings": "in vivo, 720 h, time 30 day", "outline": "as §2"}, "[14]": {"assay": "Toxicity in BALB/c mouse xenografted with human SNU-16 cells assessed as body weight loss at 20 mg/kg, po administered for 15 days and measured on day 2", "assay_type": "organism-based", "settings": "in vivo, 48 h, time 2 day", "outline": "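Female BALB/c nude mice, 5 weeks old (20–22 g), carried subcutaneous SNU-16 xenografts in the right flank. Dosing began at mean tumor volume 50–100 mm3, after randomization by body weight, n = 5. Mice received 20 mg/kg/day by gavage in 0.5% CMC-Na, QD for 15 d, with vehicle controls. Body weight was measured every 2 days.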"}, "BaF3 [15]": {"test_system": "BaF3", "assay": "Antiproliferative activity against mouse BaF3 cells expressing Tel-FGFR2 assessed as cell growth inhibition measured after 72 hrs by celltiter-glo reagent based assay", "assay_type": "functional", "settings": "BaF3, 72 h", "outline": "(§5)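 Ba/F3 cells stably expressing cytoplasmic TEL-FGFR1, -2, -3 or -4 fusions were treated in 96-well format, final DMSO 0.1%, for 72 h. Viability read by CellTiter-Glo luminescence after 10 min at room temperature. Inhibition calculated from blank- and control-corrected RLU; IC50 from 4-parameter concentration–response fit.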"}, "[16]": {"assay": "Toxicity in ICR mouse assessed as morphological changes in lung at 20 mg/kg, po measured for 30 days by hematoxyin-eosin staining based analysis", "assay_type": "organism-based", "settings": "in vivo, 720 h, time 30 day", "outline": "as §2"}, "[17]": {"target": "Fibroblast growth factor receptor 3 (Homo sapiens) (UniProt P22607)", "sequence (P22607 23-806 limits assumed)": "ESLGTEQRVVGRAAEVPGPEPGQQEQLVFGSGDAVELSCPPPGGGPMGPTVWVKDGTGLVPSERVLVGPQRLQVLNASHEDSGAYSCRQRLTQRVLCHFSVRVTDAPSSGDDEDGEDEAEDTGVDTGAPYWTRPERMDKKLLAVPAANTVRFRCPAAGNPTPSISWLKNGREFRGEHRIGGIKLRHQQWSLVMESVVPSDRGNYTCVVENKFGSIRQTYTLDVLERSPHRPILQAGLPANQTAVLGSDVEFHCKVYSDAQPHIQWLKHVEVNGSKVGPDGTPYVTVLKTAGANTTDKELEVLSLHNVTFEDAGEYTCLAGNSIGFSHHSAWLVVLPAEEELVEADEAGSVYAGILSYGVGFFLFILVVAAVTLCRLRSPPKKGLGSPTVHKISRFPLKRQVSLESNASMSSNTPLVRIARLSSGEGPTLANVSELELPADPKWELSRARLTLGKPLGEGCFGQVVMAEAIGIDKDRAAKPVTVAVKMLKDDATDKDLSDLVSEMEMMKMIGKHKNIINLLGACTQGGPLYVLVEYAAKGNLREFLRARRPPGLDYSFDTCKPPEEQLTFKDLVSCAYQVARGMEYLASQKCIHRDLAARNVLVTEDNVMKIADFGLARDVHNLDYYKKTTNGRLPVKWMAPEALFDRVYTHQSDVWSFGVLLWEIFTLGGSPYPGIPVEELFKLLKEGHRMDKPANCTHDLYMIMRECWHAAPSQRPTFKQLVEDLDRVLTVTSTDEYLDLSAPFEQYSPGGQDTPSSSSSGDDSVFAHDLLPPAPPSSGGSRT", "assay": "Induction of FGFR3 degradation in human MCF7 cells at 100 nM measured for 6 hrs Western blot analysis", "assay_type": "cell-based", "outline": "as §3"}, "[18]": {"assay": "Half life in Sprague-Dawley rat at 20 mg/kg, po measured at 0.25 to 24 hrs by LC-MS/MS analysis", "assay_type": "ADME, organism-based", "settings": "in vivo, time 0.25-24 hrs", "outline": "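Male Sprague Dawley rats, single dose i.v. 3 mg/kg or p.o. 20 mg/kg in 10% Solutol, 85% (10% HP-β-CD in saline), 5% DMSO, pH adjusted to 9–10.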"}, "BaF3 [19]": {"test_system": "BaF3", "assay": "Antiproliferative activity against mouse BaF3 cells expressing Tel-FGFR3 assessed as cell growth inhibition measured after 72 hrs by celltiter-glo reagent based assay", "assay_type": "functional", "settings": "BaF3, 72 h", "outline": "as §5"}, "[20]": {"target": "Fibroblast growth factor receptor 3 (Homo sapiens) (UniProt P22607)", "assay": "Inhibition of partial length human FGFR3 at 1000 nM by KINOMEscan analysis relative to control", "outline": "as §4"}, "[21]": {"assay": "Toxicity in ICR mouse assessed as morphological changes in liver at 20 mg/kg, po measured for 30 days by hematoxyin-eosin staining based analysis", "assay_type": "organism-based", "settings": "in vivo, 720 h, time 30 day", "outline": "as §2"}, "[22]": {"target": "T1, Protein cereblon/Fibroblast growth factor receptor 2", "assay": "PROTAC activity at CRBN/FGFR2 in human KATO III stomach cancer cell line assessed as FGFR2 degradation by measuring FGFR2 expression level measured for 6 hrs by Western blotting analysis", "assay_type": "cell-based", "outline": "as §1"}},
  "note": "Activity calls are given as the source filed them. No cut-off for these calls is given here.",
  "data": [
    {"smiles": "COc1cc(OC)c(Cl)c(NC(=O)N(C)c2cc(Nc3ccc(N4CCN(C(=O)C5CCN(c6ccc7c(c6)C(=O)N(C6CCC(=O)NC6=O)C7=O)CC5)CC4)cc3)ncn2)c1Cl", "note": "(configuration not stated)", "values": [
      {"measurement": "Activity", "setting": "[1]", "result": "inactive"},
      {"measurement": "Activity", "setting": "[2]", "result": 70, "unit": "%"},
      {"measurement": "Vd", "setting": "[3]", "result": 6.23, "unit": "L/kg"},
      {"measurement": "Activity", "setting": "[4]", "result": "Non-Toxic"},
      {"measurement": "Activity", "setting": "[5]", "result": "inactive"},
      {"measurement": "inhibition", "setting": "[6]", "result": 76, "unit": "%"},
      {"measurement": "Activity", "setting": "[7]", "result": 43, "unit": "%"},
      {"measurement": "Cmax", "setting": "[8]", "result": 655, "unit": "ng/mL"},
      {"measurement": "bioavailability", "setting": "[9]", "result": 13.1, "unit": "%"},
      {"measurement": "Activity", "setting": "[10]", "result": "inactive"},
      {"measurement": "IC50", "setting": "[11]", "result": 29.1, "unit": "nM"},
      {"measurement": "Activity", "setting": "[12]", "result": "inactive"},
      {"measurement": "Activity", "setting": "[13]", "result": "Non-Toxic"},
      {"measurement": "Activity", "setting": "[14]", "result": "Non-Toxic"},
      {"measurement": "IC50", "setting": "BaF3 [15]", "result": 10.3, "unit": "nM"},
      {"measurement": "Activity", "setting": "[16]", "result": "Non-Toxic"},
      {"measurement": "Activity", "setting": "[17]", "result": "inactive"},
      {"measurement": "half-life", "setting": "[18]", "result": 1.47, "unit": "h"},
      {"measurement": "IC50", "setting": "BaF3 [19]", "result": 139, "unit": "nM"},
      {"measurement": "inhibition", "setting": "[20]", "result": 71, "unit": "%"},
      {"measurement": "Activity", "setting": "[21]", "result": "Non-Toxic"},
      {"measurement": "DC50", "setting": "[22]", "result": 11.8, "unit": "nM"}
    ]}
  ]
}
